# Test results from ChEMBL document CHEMBL4138315, “Synthesis and Evaluation of a Novel Bivalent Selective Antagonist for the Mu-Delta Opioid Receptor Heterodimer that Reduces Morphine Withdrawal in Mice” (J Med Chem, 2018).
# Activity calls are given as the source filed them. No cut-off for these calls is given here.
# What was measured:
# Mus musculus [1] = assay: Reduction in morphine dependence expression in acute morphine dependence ICR mouse model assessed as inhibition of naloxone-precipitated GI effects of withdrawal at 1 nmol, […] administered 5 mins prior to naloxone injection measured up to 20 mins; type: functional, organism-based
# Mus musculus [2] = assay: Reduction in morphine dependence expression in chronic morphine dependence ICR mouse model assessed as inhibition of naloxone-precipitated GI effects of withdrawal at 1 nmol, […] administered 5 mins prior to naloxone injection measured up to 20 mins; type: functional, organism-based
# Mus musculus [3] = assay: Antinociceptive activity in icv dosed CD1 mouse assessed as reduction in Deltorphin-2-induced nociception pretreated for 5 mins followed by Deltorphin-2 injection measured up to 2 hrs by tail flick assay; type: functional
# Mus musculus [4] = assay: Reduction in morphine dependence expression in chronic morphine dependence ICR mouse model assessed as inhibition of naloxone-precipitated jumping behavior at 1 nmol, icv administered 5 mins prior to naloxone injection measured up to 20 mins relative to control; type: functional; set-up: scale not given: the % may be the effect or the level left
# In short: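 Chronic dependence: morphine sc twice daily at 10, 20 and 35 mg/kg on days 1-3, single 35 mg/kg on morning of day 4. Naloxone 30 mg/kg ip 4 h later. 1 nmol icv or vehicle 5 min before naloxone. Jumps counted over 20 min in plexiglass cylinders, then urine and feces weighed.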
# [5] = target: T1, Opioid receptors; mu & delta (Homo sapiens, UniProt P41143+P35372); assay: Antagonist activity at human MOR expressed in CHO cell membranes mixed with human DOR expressed in CHO cell membranes assessed as inhibition of CYM51010-induced [35S]-GTPgammaS binding preincubated for 5 mins followed by CYM51010 and [35S]-GTPgammaS addition measured after 80 mins; type: functional
# T1 sequence (P35372 whole entry, looked up): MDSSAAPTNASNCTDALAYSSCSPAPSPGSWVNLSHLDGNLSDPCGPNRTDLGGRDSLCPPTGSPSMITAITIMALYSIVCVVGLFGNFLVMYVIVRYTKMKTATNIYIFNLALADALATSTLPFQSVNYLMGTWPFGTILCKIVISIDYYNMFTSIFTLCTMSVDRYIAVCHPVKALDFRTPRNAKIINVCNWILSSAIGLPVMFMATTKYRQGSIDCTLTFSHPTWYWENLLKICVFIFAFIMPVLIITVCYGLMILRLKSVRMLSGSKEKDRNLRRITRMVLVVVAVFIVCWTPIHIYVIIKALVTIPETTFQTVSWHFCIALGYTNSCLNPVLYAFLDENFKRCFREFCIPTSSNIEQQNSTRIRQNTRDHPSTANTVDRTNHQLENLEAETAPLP
# T1 sequence (P41143 whole entry, looked up): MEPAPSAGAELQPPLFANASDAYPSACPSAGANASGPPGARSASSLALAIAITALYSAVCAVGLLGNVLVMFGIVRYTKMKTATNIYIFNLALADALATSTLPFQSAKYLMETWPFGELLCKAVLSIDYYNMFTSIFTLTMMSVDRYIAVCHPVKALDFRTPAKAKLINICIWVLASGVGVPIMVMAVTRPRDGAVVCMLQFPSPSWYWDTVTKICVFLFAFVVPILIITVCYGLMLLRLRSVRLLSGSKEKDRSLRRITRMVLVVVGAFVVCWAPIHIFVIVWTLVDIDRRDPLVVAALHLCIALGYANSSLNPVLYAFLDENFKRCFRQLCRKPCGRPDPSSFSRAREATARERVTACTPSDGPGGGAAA
# In short: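 MOR-CHO and DOR-CHO membranes mixed at the molar ratio from MDOR-CHO saturation binding (Bmax 7.9 pmol/mg DOR, 1.1 pmol/mg MOR). Antagonist curve preincubated 5 min, then 1 µM CYM51010 and 0.1 nM 35S-GTPγS. Incubated 30°C, 80 min, then filtered and counted. Normalized to CYM51010 alone and vehicle. N = 3 independent experiments in duplicate.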
# [6] = target: T1, Opioid receptors; mu & delta; assay: Displacement of [3H]-diprenorphine from human mu-delta opioid receptor expressed in CHO cell membranes after 80 mins by scintillation counting analysis
# In short: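 Competition binding on MOR-, DOR- or MDOR-CHO membranes used a fixed 3H-diprenorphine level against competitor concentration curves; 30°C, 80 min, GF/B filtration, scintillation counting. Nonspecific binding defined with 500 nM each DMT-Tic-Ala-OH and CTAP. Ki was derived from IC50 and the 3H-diprenorphine KD in each line; MDOR data fitted with a 2-site model. N = 3-4, mean ± SEM.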
smiles,measurement,setting,value
N[C@@H](Cc1ccc(O)cc1)C(=O)N1Cc2ccccc2C[C@@H]1C(=O)NCC(=O)NCCCCC(=O)N[C@H](CCCCNC(=O)CCCCNC(=O)CNC(=O)[C@@H](Cc1cccc2ccccc12)NC(=O)[C@H](Cc1ccccc1)NC(=O)[C@@H]1CCCN1C(=O)[C@@H](N)Cc1ccc(O)cc1)C(=O)O,Activity,Mus musculus [1],inactive
same,Activity,Mus musculus [2],Active
same,A50,Mus musculus [3],7.77 nmol
same,Activity,Mus musculus [3],Dose-dependent effect
same,Activity,Mus musculus [4],85.2%
same,IC50H,[5],89 nM
same,IC50L,[5],> 1000 nM
same,KiH,[6],0.63 nM
